One block for each molecule: values may come before it.
How the values were obtained:
[1] = Metabolic stability in mouse plasma assessed as half life at 2 uM measured after 0 to 120 mins by LC-MS/MS analysis; format: ADME, cell-free; conditions: time 0-120 min; for t1/2: 2 µM
[2] = Cmax in male CD-1 mouse at 3 mg/kg, iv measured upto 240 mins by LC/MS/MS analysis; format: ADME, organism-based; conditions: in vivo, 4 h
[3] = Tmax in male CD-1 mouse at 3 mg/kg, iv measured upto 240 mins by LC/MS/MS analysis; format: ADME, organism-based; conditions: in vivo, 4 h
Method in brief: (§1)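 Mouse PK after single intravenous injection of 3 mg/kg; n = 3 animals per time point; plasma concentration–time profile used for observed and calculated PK parameters.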

[4] = Half life in male CD-1 mouse at 3 mg/kg, iv measured upto 240 mins by LC/MS/MS analysis; format: ADME, organism-based; conditions: in vivo, 4 h; method in brief: as §1
[5] = Cmax in male CD-1 mouse at 10 mg/kg, po measured upto 480 mins by LC-MS/MS analysis; format: ADME, organism-based; conditions: in vivo, 8 h
Method in brief: (§2)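 Mouse PK after single oral dose of 10 mg/kg; n = 3 animals per time point; plasma concentration–time profile used for observed and calculated PK parameters.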

[6] = Half life in male CD-1 mouse at 10 mg/kg, po measured upto 480 mins by LC-MS/MS analysis; format: ADME, organism-based; conditions: in vivo, 8 h; method in brief: as §2
[7] = Oral bioavailability in male CD-1 mouse at 10 mg/kg measured upto 480 mins by LC-MS/MS analysis; format: ADME, organism-based; conditions: in vivo, 8 h; method in brief: as §2
[8] = Drug concentration in male CD-1 mouse plasma at 3 mg/kg, iv measured after 4 hrs by LC-MS/MS analysis; format: ADME, organism-based; method in brief: as §1
[9] = Drug concentration in male CD-1 mouse plasma at 10 mg/kg, po measured after 4 hrs by LC-MS/MS analysis; format: ADME, organism-based; method in brief: as §2
[10] = Metabolic stability in mouse liver microsomes assessed as half life at […] preincubated for 15 mins followed by NADPH cofactor addition and measured after 1 hr by LC-MS/MS analysis; format: ADME, Microsome; conditions: dose 4.6 µM, time 75 min
[11] = Drug concentration in male CD-1 mouse plasma at 10 mg/kg, po measured after 8 hrs by LC-MS/MS analysis; format: ADME, organism-based; method in brief: as §2

t1/2 [1]: > 2 h
SMILES: FC(F)(F)c1cccc(Nc2nc(-c3ccccc3)cc(C3CCNCC3)n2)c1

t1/2 [1]: > 2 h
SMILES: COc1cc(Nc2nc(-c3ccccc3)cc(C3CCNCC3)n2)ccn1

t1/2 [1]: > 2 h
SMILES: c1ccc(-c2cc(Nc3ccc4cc[nH]c4c3)nc(C3CCNCC3)n2)cc1

t1/2 [1]: > 2 h
Cmax [2]: 643 ng/mL
Tmax [3]: 5 min
t1/2 [4]: 1.92 h
Cmax [5]: 99 ng/mL
t1/2 [6]: 1.52 h
F [7]: 8%
concentration at 4 h [8]: 84 ng/mL
concentration at 4 h [9]: 40 ng/mL
SMILES: FC(F)(F)c1cc(Nc2nc(-c3ccccc3)cc(C3CCNCC3)n2)ccn1

half-life at 2 µM [1]: > 2 h
half-life at […] [10]: > 1 h
SMILES: FC(F)(F)c1cccc(Nc2nc(-c3cccc4cnccc34)nc(C3CCNCC3)n2)c1

t1/2 [1]: 1 h
SMILES: CN(C)c1cccc(Nc2nc(-c3ccccc3)cc(C3CCNCC3)n2)c1

t1/2 [1]: > 2 h
SMILES: Cn1ccc2ccc(Nc3cc(-c4ccccc4)nc(C4CCNCC4)n3)cc21

t1/2 [1]: > 2 h
SMILES: FC(F)(F)Oc1cccc(Nc2nc(-c3ccccc3)cc(C3CCNCC3)n2)c1

half-life at 2 µM [1]: > 2 h
Cmax [2]: 320 ng/mL
Tmax [3]: 5 min
t1/2 [4]: 4.28 h
Cmax [5]: 140 ng/mL
t1/2 [6]: 2.8 h
F [7]: 22%
concentration at 4 h [8]: 74 ng/mL
concentration at 8 h [11]: 7 ng/mL
SMILES: COc1ccc(Nc2nc(-c3ccccc3)cc(C3CCNCC3)n2)cc1OC

t1/2 [1]: > 2 h
SMILES: COc1ccc(Nc2nc(-c3ccccc3)cc(C3CCNCC3)n2)cn1

t1/2 [1]: 1.48 h
SMILES: COC(=O)c1cc(Nc2nc(-c3ccccc3)cc(C3CCNCC3)n2)ccc1OC

half-life at 2 µM [1]: > 2 h
half-life at […] [10]: > 1 h
SMILES: Cn1ccc2cc(-c3nc(Nc4cccc(C(F)(F)F)c4)nc(C4CCNCC4)n3)ccc21

half-life at 2 µM [1]: > 2 h
half-life at […] [10]: > 1 h
SMILES: FC(F)(F)c1cccc(Nc2nc(-c3coc4ccccc34)nc(C3CCNCC3)n2)c1

SMILES: CN(C)c1cccc(Nc2cc(-c3ccccc3)nc(C3=CCNCC3)n2)c1
t1/2 [1]: > 2 h

t1/2 [1]: > 2 h
SMILES: FC(F)(F)c1cccc(Nc2nc(-c3ccc[nH]3)nc(C3CCNCC3)n2)c1

SMILES: FC(F)(F)c1cccc(Nc2nc(C3=CCNCC3)nc(-c3ccsc3)n2)c1
t1/2 [1]: > 2 h

half-life at 2 µM [1]: > 2 h
half-life at […] [10]: > 1 h
SMILES: FC(F)(F)c1cccc(Nc2nc(-c3ccc4[nH]ncc4c3)nc(C3CCNCC3)n2)c1

t1/2 [1]: > 2 h
SMILES: FC(F)Oc1cc(Nc2nc(-c3ccccc3)cc(C3CCNCC3)n2)ccn1
